Source: ChEMBL document CHEMBL4152290, “1H-Benzo[d]imidazoles and 3,4-dihydroquinazolin-4-ones: Design, synthesis and antitubercular activity” (Eur J Med Chem, 2018)
Converted amounts (≈) assume the structure as drawn.

System: Mycobacterium tuberculosis
Test: Antitubercular activity against Mycobacterium tuberculosis H37Rv ATCC 27294 after 7 days by resazurin dye based assay
Assay type: functional
Settings: H37Rv ATCC 27294, 168 h
Procedure, shortened: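 Resazurin microtiter MIC in 7H9 with 10% ADC. Two-fold dilutions from 1 mg/mL DMSO stocks span 25.0–0.05, 10.0–0.02 or 0.02–0.0004 µg/mL, with 2.5% DMSO final. Inoculum is bead-declumped culture grown in 7H9/10% OADC/0.05% Tween 80, diluted to OD600 0.006. Plates run 7 days at 37 °C, then 0.01% resazurin for 48 h. MIC is the lowest concentration preventing the blue-to-pink change. Three independent tests.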

## O=C(CSc1nc(O)c2ccccc2n1)Nc1ccc([N+](=O)[O-])cc1
  MIC: > 28.1 µM

## O=C(CSc1nc(O)c2ccccc2n1)N1CCCCC1
  MIC: > 33 µM

## O=C(CSc1nc2ccccc2c(=O)[nH]1)N[C@@H]1CCc2ccccc2C1
  MIC: 17.1 µM (≈ 6.25 µg/mL)

## NNC(=O)c1ccncc1 [ISONIAZID]
  MIC: 2.9 µM (≈ 0.398 µg/mL)

## O=C(CSc1nc2ccccc2c(=O)[nH]1)Nc1ccccc1
  MIC: > 32.1 µM

## CCCCCc1ccc(NC(=O)CSc2nc3ccccc3c(=O)[nH]2)cc1
  MIC: 26.2 µM (≈ 10 µg/mL)

## O=C(CSc1nc2ccccc2c(=O)[nH]1)Nc1ccc(Cl)cc1
  MIC: 28.9 µM (≈ 9.99 µg/mL)

## O=C(CSc1nc2ccccc2[nH]1)NCc1ccccc1
  MIC: > 33.6 µM

## CC1CCC(NC(=O)CSc2nc3ccccc3[nH]2)CC1 (stereo not drawn)
  MIC: 41.2 µM (≈ 12.5 µg/mL)

## O=C(CSc1nc(O)c2ccccc2n1)Nc1ccc(Br)cc1
  MIC: > 25.6 µM

## O=C(CSc1nc2ccccc2c(=O)[nH]1)Nc1ccc2ccccc2c1
  MIC: > 27.7 µM

## O=C(CSc1nc2ccccc2[nH]1)Nc1ccc2c(c1)CCC2
  MIC: > 29.6 µM

## O=C(CSc1nc2ccccc2c(=O)[nH]1)NCc1ccccc1
  MIC: 4.8 µM (≈ 1.56 µg/mL)

## COc1ccc(NC(=O)CSc2nc3ccccc3c(=O)[nH]2)cc1
  MIC: > 29.3 µM

## COc1ccccc1NC(=O)CSc1nc2ccccc2[nH]1
  MIC: > 31.9 µM

## CC1CCCCC1NC(=O)CSc1nc2ccccc2[nH]1 (stereo not drawn)
  MIC: > 33 µM

## O=C(CSc1nc2ccccc2c(=O)[nH]1)Nc1ccc(I)cc1
  MIC: > 22.9 µM

## C[C@H](NC(=O)CSc1nc2ccccc2c(=O)[nH]1)C1CCCCC1
  MIC: > 28.9 µM

## C[C@@H](NC(=O)CSc1nc2ccccc2c(=O)[nH]1)C1CCCCC1
  MIC: > 28.9 µM

## O=C(CSc1nc2ccccc2c(=O)[nH]1)Nc1ccc(F)cc1
  MIC: > 30.4 µM

## O=C(CSc1nc2ccccc2c(=O)[nH]1)NC1CCCC1
  MIC: 2.07 µM (≈ 0.628 µg/mL)

## CC1CCCC(NC(=O)CSc2nc3ccccc3[nH]2)C1 (stereo not drawn)
  MIC: > 33 µM

## O=C(CSc1nc2ccccc2[nH]1)Nc1ccc2ccccc2c1
  MIC: > 75 µM

## CCCCCCCc1ccc(NC(=O)CSc2nc3ccccc3[nH]2)cc1
  MIC: > 65.5 µM

## CN(C(=O)CSc1nc2ccccc2c(=O)[nH]1)C1CCCCC1
  MIC: > 75.4 µM

## C[C@H]1CC[C@H](NC(=O)CSc2nc3ccccc3[nH]2)CC1
  MIC: 16.5 µM (≈ 5.01 µg/mL)

## O=C(CSc1nc2ccccc2[nH]1)NC1CCCCC1
  MIC: > 31.3 µM

## Cc1ccc(NC(=O)CSc2nc3ccccc3c(=O)[nH]2)cc1
  MIC: > 30.7 µM

## O=C(CSc1nc2ccccc2c(=O)[nH]1)N[C@H]1CCc2ccccc2C1
  MIC: > 27.4 µM

## CCCc1ccc(NC(=O)CSc2nc3ccccc3c(=O)[nH]2)cc1
  MIC: > 28.3 µM

## O=C(CSc1nc2ccccc2[nH]1)NCC1CCCCC1
  MIC: 82.4 µM (≈ 25 µg/mL)

## C[C@H](NC(=O)CSc1nc2ccccc2[nH]1)C1CCCCC1
  MIC: > 31.5 µM

## CCCCCc1ccc(NC(=O)CSc2nc3ccccc3[nH]2)cc1
  MIC: > 70.7 µM
